Laboratory results: ChEMBL document CHEMBL1140548, “Synthesis, antibacterial activity, and quantitative structure-activity relationships of new (Z)-2-(nitroimidazolylmethylene)-3(2H)-benzofuranone derivatives” (2007)
≈ marks a conversion by molar mass, not a printed value.

Assays:
Format in all cases: functional
Bacillus subtilis [1] = test: Antimicrobial activity against Bacillus subtilis ATCC 6633
Procedure, shortened: (§1)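 Agar-dilution assay run in vitro on a panel of Gram-positive and Gram-negative bacteria, with amoxicillin as the reference drug. The MIC was taken as the minimal inhibitory concentration.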

Staphylococcus aureus [2] = test: Antimicrobial activity against methicillin-resistant Staphylococcus aureus isolate
Procedure, shortened: (§2)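 In vitro conventional agar-dilution assay against a panel of Gram-positive and Gram-negative bacteria. Read-out is the minimal inhibitory concentration (MIC), with amoxicillin as the reference drug.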

Staphylococcus aureus [3] = test: Antimicrobial activity against Staphylococcus aureus ATCC 6538p; procedure, shortened: as §1
[4] = tested on: Staphylococcus epidermidis; test: Antimicrobial activity against Staphylococcus epidermidis ATCC 12228; procedure, shortened: as §1
Klebsiella pneumoniae [5] = test: Antimicrobial activity against Klebsiella pneumoniae ATCC 10031; procedure, shortened: as §1
[6] = tested on: Staphylococcus epidermidis; test: Antimicrobial activity against Staphylococcus epidermidis ATCC 12228 in presence of 0.1% butylated hydroxytoluene
Staphylococcus aureus [7] = test: Antimicrobial activity against methicillin-resistant Staphylococcus aureus isolate in presence of 0.1% butylated hydroxytoluene; procedure, shortened: as §2
Staphylococcus aureus [8] = test: Antimicrobial activity against Staphylococcus aureus ATCC 6538p in presence of 0.1% butylated hydroxytoluene; procedure, shortened: as §2
Klebsiella pneumoniae [9] = test: Antimicrobial activity against Klebsiella pneumoniae ATCC 10031 in presence of 0.1% butylated hydroxytoluene
Bacillus subtilis [10] = test: Antimicrobial activity against Bacillus subtilis ATCC 6633 in presence of 0.1% butylated hydroxytoluene

SMILES | MIC (Bacillus subtilis [1]) [µg/mL] | MIC (Staphylococcus aureus [2]) [µg/mL] | MIC (Staphylococcus aureus [3]) [µg/mL] | MIC [4] [µg/mL] | MIC (Klebsiella pneumoniae [5]) [µg/mL] | MIC [6] [µg/mL] | MIC (Staphylococcus aureus [7]) [µg/mL] | MIC (Staphylococcus aureus [8]) [µg/mL] | MIC (Klebsiella pneumoniae [9]) [µg/mL] | MIC (Bacillus subtilis [10]) [µg/mL]
Cc1cccc2c1O/C(=C\c1c([N+](=O)[O-])ncn1C)C2=O | > 100 | > 100 | > 100 | > 100 | > 100 | – | – | – | – | –
Cn1c([N+](=O)[O-])cnc1/C=C1\Oc2ccc(Cl)cc2C1=O | 1.56 (≈ 5.1 µM) | 3.12 (≈ 10.2 µM) | 3.12 (≈ 10.2 µM) | 3.12 (≈ 10.2 µM) | 0.78 (≈ 2.55 µM) | – | – | – | – | –
COc1ccc2c(c1OC)O/C(=C\c1ncc([N+](=O)[O-])n1C)C2=O | 0.39 (≈ 1.18 µM) | 0.78 (≈ 2.35 µM) | 0.78 (≈ 2.35 µM) | 0.39 (≈ 1.18 µM) | 0.2 (≈ 0.604 µM) | – | – | – | – | –
Cn1c([N+](=O)[O-])cnc1/C=C1\Oc2ccc(I)cc2C1=O | > 100 | > 100 | > 100 | > 100 | 50 (≈ 126 µM) | – | – | – | – | –
Cc1ccc2c(c1)O/C(=C\c1c([N+](=O)[O-])ncn1C)C2=O | > 100 | > 100 | > 100 | > 100 | > 100 | – | – | – | – | –
COc1ccc2c(c1)C(=O)/C(=C/c1c([N+](=O)[O-])ncn1C)O2 | > 100 | > 100 | > 100 | > 100 | 6.25 (≈ 20.7 µM) | – | – | – | – | –
COc1ccc2c(c1)O/C(=C\c1c([N+](=O)[O-])ncn1C)C2=O | > 100 | > 100 | > 100 | > 100 | > 100 | – | – | – | – | –
Cn1cnc([N+](=O)[O-])c1/C=C1\Oc2c(Cl)cccc2C1=O | > 100 | > 100 | > 100 | > 100 | > 100 | – | – | – | – | –
Cn1c([N+](=O)[O-])cnc1C=C1C(=O)c2ccccc2C1=O | 50 (≈ 177 µM) | 100 (≈ 353 µM) | 100 (≈ 353 µM) | 50 (≈ 177 µM) | > 100 | – | – | – | – | –
Cc1ccc2c(c1)O/C(=C\c1ncc([N+](=O)[O-])n1C)C2=O | 0.78 (≈ 2.73 µM) | 1.56 (≈ 5.47 µM) | 3.12 (≈ 11 µM) | 1.56 (≈ 5.47 µM) | 0.39 (≈ 1.37 µM) | – | – | – | – | –
Cc1ccc2c(c1)C(=O)/C(=C/c1c([N+](=O)[O-])ncn1C)O2 | > 100 | > 100 | > 100 | > 100 | > 100 | – | – | – | – | –
Cn1cnc([N+](=O)[O-])c1/C=C1\Oc2ccccc2C1=O | > 100 | > 100 | > 100 | > 100 | > 100 | – | – | – | – | –
Cn1cnc([N+](=O)[O-])c1/C=C1\Oc2ccc(Br)cc2C1=O | > 100 | > 100 | > 100 | > 100 | > 100 | – | – | – | – | –
Cn1c([N+](=O)[O-])cnc1/C=C1\Oc2ccc(Br)cc2C1=O | > 100 | > 100 | > 100 | > 100 | 3.12 (≈ 8.93 µM) | – | – | – | – | –
Cn1c([N+](=O)[O-])cnc1/C=C1\Oc2cc(O)ccc2C1=O | – | – | – | – | – | 6.25 | 12.5 | 12.5 | 3.12 | 6.25
COc1cccc2c1O/C(=C\c1ncc([N+](=O)[O-])n1C)C2=O | 0.78 (≈ 2.59 µM) | 0.78 (≈ 2.59 µM) | 0.78 (≈ 2.59 µM) | 0.78 (≈ 2.59 µM) | 0.78 (≈ 2.59 µM) | – | – | – | – | –

SMILES | MIC (Bacillus subtilis [1]) [µg/mL] | MIC (Staphylococcus aureus [2]) [µg/mL] | MIC (Staphylococcus aureus [3]) [µg/mL] | MIC [4] [µg/mL] | MIC (Klebsiella pneumoniae [5]) [µg/mL] | MIC [6] [µg/mL] | MIC (Staphylococcus aureus [7]) [µg/mL] | MIC (Staphylococcus aureus [8]) [µg/mL] | MIC (Klebsiella pneumoniae [9]) [µg/mL] | MIC (Bacillus subtilis [10]) [µg/mL]
Cn1cnc([N+](=O)[O-])c1/C=C1\Oc2ccc(Cl)cc2C1=O | > 100 | > 100 | > 100 | > 100 | > 100 | – | – | – | – | –
Cn1c([N+](=O)[O-])cnc1/C=C1\Cc2ccccc2C1=O | > 100 | > 100 | > 100 | > 100 | 0.2 (≈ 0.743 µM) | – | – | – | – | –
COc1ccc2c(c1)O/C(=C\c1ncc([N+](=O)[O-])n1C)C2=O | 0.78 (≈ 2.59 µM) | 1.56 (≈ 5.18 µM) | 1.56 (≈ 5.18 µM) | 1.56 (≈ 5.18 µM) | 0.39 (≈ 1.29 µM) | – | – | – | – | –
Cn1c([N+](=O)[O-])cnc1/C=C1\Oc2ccc([N+](=O)[O-])cc2C1=O | 12.5 (≈ 39.5 µM) | 12.5 (≈ 39.5 µM) | 12.5 (≈ 39.5 µM) | 6.25 (≈ 19.8 µM) | 6.25 (≈ 19.8 µM) | – | – | – | – | –
CC1(C)S[C@@H]2[C@H](NC(=O)[C@H](N)c3ccc(O)cc3)C(=O)N2[C@H]1C(=O)O [AMOXICILLIN] | 12.5 (≈ 34.2 µM) | 12.5 (≈ 34.2 µM) | 0.195 (≈ 0.534 µM) | 0.195 (≈ 0.534 µM) | > 100 | – | – | – | – | –
COc1ccc2c(c1)C(=O)/C(=C/c1ncc([N+](=O)[O-])n1C)O2 | 0.78 (≈ 2.59 µM) | 3.12 (≈ 10.4 µM) | 3.12 (≈ 10.4 µM) | 3.12 (≈ 10.4 µM) | 0.39 (≈ 1.29 µM) | – | – | – | – | –
Cn1c([N+](=O)[O-])cnc1/C=C1\Oc2ccccc2C1=O | 0.78 (≈ 2.88 µM) | 6.25 (≈ 23 µM) | 3.12 (≈ 11.5 µM) | 3.12 (≈ 11.5 µM) | 0.39 (≈ 1.44 µM) | – | – | – | – | –
COc1cccc2c1O/C(=C\c1c([N+](=O)[O-])ncn1C)C2=O | > 100 | > 100 | > 100 | > 100 | > 100 | – | – | – | – | –
Cn1cnc([N+](=O)[O-])c1/C=C1\Oc2ccc([N+](=O)[O-])cc2C1=O | > 100 | > 100 | > 100 | > 100 | > 100 | – | – | – | – | –
Cc1ccc2c(c1)C(=O)/C(=C/c1ncc([N+](=O)[O-])n1C)O2 | 1.56 (≈ 5.47 µM) | 3.12 (≈ 11 µM) | 3.12 (≈ 11 µM) | 3.12 (≈ 11 µM) | 0.39 (≈ 1.37 µM) | – | – | – | – | –
Cn1cnc([N+](=O)[O-])c1/C=C1\Oc2cc(Cl)ccc2C1=O | > 100 | > 100 | > 100 | > 100 | > 100 | – | – | – | – | –
Cn1cnc([N+](=O)[O-])c1/C=C1\Oc2ccc(I)cc2C1=O | > 100 | > 100 | > 100 | > 100 | > 100 | – | – | – | – | –
Cc1cccc2c1O/C(=C\c1ncc([N+](=O)[O-])n1C)C2=O | 1.56 (≈ 5.47 µM) | 3.12 (≈ 11 µM) | 3.12 (≈ 11 µM) | 1.56 (≈ 5.47 µM) | 0.39 (≈ 1.37 µM) | – | – | – | – | –
Cn1c([N+](=O)[O-])cnc1/C=C1\Oc2c(Cl)cccc2C1=O | 3.12 (≈ 10.2 µM) | 3.12 (≈ 10.2 µM) | 3.12 (≈ 10.2 µM) | 3.12 (≈ 10.2 µM) | 1.56 (≈ 5.1 µM) | – | – | – | – | –
Cn1c([N+](=O)[O-])cnc1/C=C1\Oc2cc(O)cc(O)c2C1=O | – | – | – | – | – | 50 | > 100 | > 100 | > 100 | 50
Cn1c([N+](=O)[O-])cnc1/C=C1\Oc2cc(Cl)ccc2C1=O | 1.56 (≈ 5.1 µM) | > 100 | > 100 | > 100 | 0.78 (≈ 2.55 µM) | – | – | – | – | –
